Measured values as given in ChEMBL document CHEMBL5329156, “Discovery and development of novel substituted monohydrazides as potent antifungal agents” (RSC Med Chem, 2023).
In brackets after ≈: the same amount, converted by molar mass. Activity calls are given as the source filed them. No cut-off for these calls is given here.

Assays:
Candida albicans [1] = experiment: Antifungal activity against itraconazole/fluconazole susceptible Candida albicans ATCC MYA-2876 assessed as fungal growth inhibition by double dilution method; assay type: functional
Method in brief: (§1)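 Broth microdilution after CLSI M27-A3/M38-A2 with minor modifications. A single colony was grown overnight in YPD at 35 °C with shaking at 200 rpm. Cells were mixed 1:1 with compound (final 0.06-31.3 µg/mL, from DMSO stocks) and incubated 48 h at 35 °C.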

[Candida] auris [2] = Antifungal activity against Candida auris AR Bank # 383 assessed as fungal growth inhibition by double dilution method; assay type: functional; settings: Candidozyma auris
Method in brief: (§2)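 Broth microdilution after CLSI M27-A3/M38-A2 with minor changes. Single colony grown overnight in YPD at 35 °C, 200 rpm. Compound final range 0.06-31.3 µg/mL; incubated 48 h at 35 °C.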

[Candida] auris [3] = Antifungal activity against Candida auris AR Bank # 386 assessed as fungal growth inhibition by double dilution method; assay type: functional; settings: Candidozyma auris; method in brief: as §2
Candida albicans [4] = experiment: Antifungal activity against Candida albicans ATCC 10231 assessed as fungal growth inhibition by double dilution method; assay type: functional; method in brief: as §2
Saccharomyces cerevisiae [5] = experiment: Antifungal activity against Saccharomyces cerevisiae AR Bank # 400 assessed as fungal growth inhibition by double dilution method; assay type: functional; method in brief: as §2
Candida albicans [6] = experiment: Antifungal activity against Candida albicans ATCC 64124 assessed as fungal growth inhibition by double dilution method; assay type: functional; method in brief: as §1
[Candida] auris [7] = Antifungal activity against Candida auris AR Bank # 387 assessed as fungal growth inhibition by double dilution method; assay type: functional; settings: Candidozyma auris; method in brief: as §2
Clavispora lusitaniae = experiment: Antifungal activity against Clavispora lusitaniae AR Bank # 398 assessed as fungal growth inhibition by double dilution method; assay type: functional; method in brief: as §2
Aspergillus fumigatus [8] = experiment: Antifungal activity against Aspergillus fumigatus NRRL 6113 assessed as fungal growth inhibition by double dilution method; assay type: functional
Candida duobushaemulonii [9] = experiment: Antifungal activity against Candida duobushaemulonii AR Bank # 394 assessed as fungal growth inhibition by double dilution method; assay type: functional; settings: Candidozyma duobushaemuli; method in brief: as §2
[Candida] auris [10] = Antifungal activity against Candida auris AR Bank # 390 assessed as fungal growth inhibition by double dilution method; assay type: functional; settings: Candidozyma auris; method in brief: as §2
[Candida] haemuloni [11] = Antifungal activity against Candida haemulonii AR Bank # 393 assessed as fungal growth inhibition by double dilution method; assay type: functional; settings: Candidozyma haemuli; method in brief: as §2
Candida duobushaemulonii [12] = experiment: Antifungal activity against Candida duobushaemulonii AR Bank # 391 assessed as fungal growth inhibition by double dilution method; assay type: functional; settings: Candidozyma duobushaemuli; method in brief: as §2
Saccharomyces cerevisiae [13] = experiment: Antifungal activity against Saccharomyces cerevisiae AR Bank # 399 assessed as fungal growth inhibition by double dilution method; assay type: functional; method in brief: as §2
[Candida] haemuloni [14] = Antifungal activity against Candida haemulonii AR Bank # 395 assessed as fungal growth inhibition by double dilution method; assay type: functional; settings: Candidozyma haemuli; method in brief: as §2
[Candida] auris [15] = Antifungal activity against Candida auris AR Bank # 381 assessed as fungal growth inhibition by double dilution method; assay type: functional; settings: Candidozyma auris; method in brief: as §2
[Candida] auris [16] = Antifungal activity against Candida auris AR Bank # 388 assessed as fungal growth inhibition by double dilution method; assay type: functional; settings: Candidozyma auris; method in brief: as §2
Aspergillus fumigatus [17] = experiment: Antifungal activity against Aspergillus fumigatus NRRL 163 assessed as fungal growth inhibition by double dilution method; assay type: functional
Nakaseomyces glabratus [18] = experiment: Antifungal activity against Candida glabrata ATCC 22019 assessed as fungal growth inhibition by double dilution method; assay type: functional; method in brief: as §2
[Candida] auris [19] = Antifungal activity against Candida auris AR Bank # 385 assessed as fungal growth inhibition by double dilution method; assay type: functional; settings: Candidozyma auris; method in brief: as §2
Aspergillus terreus = experiment: Antifungal activity against Aspergillus terreus ATCC MYA-3633 assessed as fungal growth inhibition by double dilution method; assay type: functional
[Candida] auris [20] = Antifungal activity against Candida auris AR Bank # 382 assessed as fungal growth inhibition by double dilution method; assay type: functional; settings: Candidozyma auris; method in brief: as §2
Cryptococcus neoformans = experiment: Antifungal activity against Cryptococcus neoformans ATCC MYA-895 assessed as fungal growth inhibition by double dilution method; assay type: functional; method in brief: as §2
Kodamaea ohmeri = experiment: Antifungal activity against Kodamaea ohmeri AR Bank # 396 assessed as fungal growth inhibition by double dilution method; assay type: functional; method in brief: as §2
Candida albicans [21] = experiment: Antifungal activity against itraconazole/fluconazole resistant Candida albicans ATCC 90819 assessed as fungal growth inhibition by double dilution method; assay type: functional; method in brief: as §1
Candida albicans [22] = experiment: Antifungal activity against itraconazole/fluconazole resistant Candida albicans ATCC MYA-1003 assessed as fungal growth inhibition by double dilution method; assay type: functional; method in brief: as §1
Aspergillus fumigatus [23] = experiment: Antifungal activity against Aspergillus fumigatus NRRL 5109 assessed as fungal growth inhibition by double dilution method; assay type: functional
Aspergillus nidulans = experiment: Antifungal activity against Aspergillus nidulans ATCC 38163 assessed as fungal growth inhibition by double dilution method; assay type: functional
[Candida] auris [24] = Antifungal activity against Candida auris AR Bank # 389 assessed as fungal growth inhibition by double dilution method; assay type: functional; settings: Candidozyma auris; method in brief: as §2
Pichia kudriavzevii [25] = experiment: Antifungal activity against Pichia kudriavzevii AR Bank # 397 assessed as fungal growth inhibition by double dilution method; assay type: functional; method in brief: as §2
Candida duobushaemulonii [26] = experiment: Antifungal activity against Candida duobushaemulonii AR Bank # 392 assessed as fungal growth inhibition by double dilution method; assay type: functional; settings: Candidozyma duobushaemuli; method in brief: as §2
Aspergillus flavus = experiment: Antifungal activity against Aspergillus flavus ATCC MYA-3631 assessed as fungal growth inhibition by double dilution method; assay type: functional
Pichia kudriavzevii [27] = experiment: Antifungal activity against Pichia kudriavzevii ATCC 6258 assessed as fungal growth inhibition by double dilution method; assay type: functional; method in brief: as §2
Candida albicans [28] = experiment: Antibiofilm activity against Candida albicans ATCC 10231 assessed as reduction in biofilm production at 1.96 to 3.9 microg/ml by biofilm formation assay; assay type: functional, organism-based; settings: dose 1.96-3.9 µg/ml
Candida albicans [29] = experiment: Antifungal activity against itraconazole/fluconazole resistant Candida albicans ATCC MYA-1237 assessed as fungal growth inhibition by double dilution method; assay type: functional; method in brief: as §1
Candida albicans [30] = experiment: Antifungal activity against itraconazole/fluconazole susceptible Candida albicans ATCC MYA-2310 assessed as fungal growth inhibition by double dilution method; assay type: functional; method in brief: as §1
[Candida] auris [31] = Antifungal activity against Candida auris AR Bank # 0384 assessed as fungal growth inhibition by double dilution method; assay type: functional; settings: Candidozyma auris; method in brief: as §2
[Candida] auris [32] = Antifungal activity against Candida auris AR Bank # 0390 assessed as fungal growth inhibition by double dilution method; assay type: functional; settings: Candidozyma auris; method in brief: as §2
Nakaseomyces glabratus [33] = experiment: Antifungal activity against Candida glabrata ATCC 2001 assessed as fungal growth inhibition by double dilution method; assay type: functional; method in brief: as §2
[Candida] auris [34] = Antifungal activity against Candida auris AR Bank # 384 assessed as fungal growth inhibition by double dilution method; assay type: functional; settings: Candidozyma auris; method in brief: as §2

Compound | MIC (Candida albicans [1]) | MIC ([Candida] auris [2]) | MIC ([Candida] auris [3]) | MIC (Candida albicans [4]) | MIC (Saccharomyces cerevisiae [5]) | MIC (Candida albicans [6]) | MIC ([Candida] auris [7]) | MIC (Clavispora lusitaniae) | MIC (Aspergillus fumigatus [8]) | MIC (Candida duobushaemulonii [9]) | MIC ([Candida] auris [10]) | MIC ([Candida] haemuloni [11]) | MIC (Candida duobushaemulonii [12]) | MIC (Saccharomyces cerevisiae [13]) | MIC ([Candida] haemuloni [14]) | MIC ([Candida] auris [15]) | MIC ([Candida] auris [16]) | MIC (Aspergillus fumigatus [17]) | MIC (Nakaseomyces glabratus [18]) | MIC ([Candida] auris [19]) | other results
O=C(NNc1ccc(Cl)cc1)c1ccccn1 | 1.95 µg/mL (≈ 7.87 µM) | 1.95 µg/mL (≈ 7.87 µM) | 0.98 µg/mL (≈ 3.96 µM) | 0.12 µg/mL (≈ 0.484 µM) | 0.98 µg/mL (≈ 3.96 µM) | 0.98 µg/mL (≈ 3.96 µM) | 1.95 µg/mL (≈ 7.87 µM) | 0.98 µg/mL (≈ 3.96 µM) | 15.6 µg/mL (≈ 63 µM) | 0.4 µg/mL (≈ 1.61 µM) | 1.95 µg/mL (≈ 7.87 µM) | 0.49 µg/mL (≈ 1.98 µM) | 0.98 µg/mL (≈ 3.96 µM) | 0.98 µg/mL (≈ 3.96 µM) | 0.12 µg/mL (≈ 0.484 µM) | 1.95 µg/mL (≈ 7.87 µM) | 1.95 µg/mL (≈ 7.87 µM) | > 31.3 µg/mL | 3.9 µg/mL (≈ 15.7 µM) | 1.95 µg/mL (≈ 7.87 µM) | MIC (Aspergillus terreus): 3.9 µg/mL (≈ 15.7 µM); MIC ([Candida] auris [20]): 3.9 µg/mL (≈ 15.7 µM); MIC (Cryptococcus neoformans): 0.49 µg/mL (≈ 1.98 µM); MIC (Kodamaea ohmeri): 0.24 µg/mL (≈ 0.969 µM); MIC (Candida albicans [21]): 0.24 µg/mL (≈ 0.969 µM); MIC (Candida albicans [22]): 0.98 µg/mL (≈ 3.96 µM); MIC (Aspergillus fumigatus [23]): 7.8 µg/mL (≈ 31.5 µM); MIC (Aspergillus nidulans): 0.49 µg/mL (≈ 1.98 µM); MIC ([Candida] auris [24]): 0.98 µg/mL (≈ 3.96 µM); MIC (Pichia kudriavzevii [25]): 0.24 µg/mL (≈ 0.969 µM); MIC (Candida duobushaemulonii [26]): 0.98 µg/mL (≈ 3.96 µM); MIC (Aspergillus flavus): 31.3 µg/mL (≈ 126 µM); MIC (Pichia kudriavzevii [27]): 1.95 µg/mL (≈ 7.87 µM); Activity (Candida albicans [28]): Active; MIC (Candida albicans [29]): 0.98 µg/mL (≈ 3.96 µM); MIC (Candida albicans [30]): 0.98 µg/mL (≈ 3.96 µM); MIC ([Candida] auris [31]): 1.95 µg/mL (≈ 7.87 µM); MIC ([Candida] auris [32]): 1.95 µg/mL (≈ 7.87 µM); MIC (Nakaseomyces glabratus [33]): 1.95 µg/mL (≈ 7.87 µM); MIC ([Candida] auris [34]): 1.95 µg/mL (≈ 7.87 µM)
COc1ccc(NNC(=O)c2ccccn2)cc1 | 1.95 µg/mL (≈ 8.02 µM) | 1.95 µg/mL (≈ 8.02 µM) | 0.24 µg/mL (≈ 0.987 µM) | 0.12 µg/mL (≈ 0.493 µM) | 0.98 µg/mL (≈ 4.03 µM) | 0.98 µg/mL (≈ 4.03 µM) | 0.49 µg/mL (≈ 2.01 µM) | 0.98 µg/mL (≈ 4.03 µM) | 31.3 µg/mL (≈ 129 µM) | 0.98 µg/mL (≈ 4.03 µM) | 0.12 µg/mL (≈ 0.493 µM) | 0.49 µg/mL (≈ 2.01 µM) | 0.98 µg/mL (≈ 4.03 µM) | 1.95 µg/mL (≈ 8.02 µM) | 0.49 µg/mL (≈ 2.01 µM) | 1.95 µg/mL (≈ 8.02 µM) | 0.49 µg/mL (≈ 2.01 µM) | > 31.3 µg/mL | 3.9 µg/mL (≈ 16 µM) | 0.98 µg/mL (≈ 4.03 µM) | MIC (Aspergillus terreus): 31.3 µg/mL (≈ 129 µM); MIC ([Candida] auris [20]): 1.95 µg/mL (≈ 8.02 µM); MIC (Cryptococcus neoformans): 0.49 µg/mL (≈ 2.01 µM); MIC (Kodamaea ohmeri): 0.49 µg/mL (≈ 2.01 µM); MIC (Candida albicans [21]): 0.49 µg/mL (≈ 2.01 µM); MIC (Candida albicans [22]): 0.98 µg/mL (≈ 4.03 µM); MIC (Aspergillus fumigatus [23]): > 31.3 µg/mL; MIC (Aspergillus nidulans): 0.49 µg/mL (≈ 2.01 µM); MIC ([Candida] auris [24]): 0.24 µg/mL (≈ 0.987 µM); MIC (Pichia kudriavzevii [25]): 0.49 µg/mL (≈ 2.01 µM); MIC (Candida duobushaemulonii [26]): 0.98 µg/mL (≈ 4.03 µM); MIC (Aspergillus flavus): > 31.3 µg/mL; MIC (Pichia kudriavzevii [27]): 0.49 µg/mL (≈ 2.01 µM); Activity (Candida albicans [28]): Active; MIC (Candida albicans [29]): 0.98 µg/mL (≈ 4.03 µM); MIC (Candida albicans [30]): 0.98 µg/mL (≈ 4.03 µM); MIC ([Candida] auris [31]): 3.9 µg/mL (≈ 16 µM); MIC ([Candida] auris [32]): 0.12 µg/mL (≈ 0.493 µM); MIC (Nakaseomyces glabratus [33]): 0.98 µg/mL (≈ 4.03 µM); MIC ([Candida] auris [34]): 3.9 µg/mL (≈ 16 µM)
